# Columns and labels:
# [1] = tested on: Escherichia coli; assay: Antimicrobial activity against Escherichia coli harboring delta tolC mutant assessed as growth inhibition at 50 uM relative to control; type: functional
# Procedure, shortened: (§1)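 E. coli K12 wild-type and its ΔtolC and ΔacrB efflux mutants were used. Percentage growth inhibition was taken at 100 μM, or at 25 or 50 μM where compound solubility limited the top concentration, when no MIC could be determined.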
# [2] = tested on: Escherichia coli; assay: Antimicrobial activity against Escherichia coli BL21 (DE3) assessed as growth inhibition at 25 uM relative to control; type: functional
# Procedure, shortened: (§2)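 Broth growth assay with E. coli BL21(DE3)omp8 (porin-[…]), E. coli D22 or S. aureus Newman. Percent growth inhibition was measured at 100 μM, or at a lower concentration where compound solubility limited it, whenever no MIC could be determined.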
# [3] = target: T1, 4-diphosphocytidyl-2-C-methyl-D-erythritol kinase (Escherichia coli (strain K12), UniProt P62615); assay: Inhibition of IspE expressed in Escherichia coli incubated for 30 mins by microplate reader assay
# T1 sequence (P62615 whole entry): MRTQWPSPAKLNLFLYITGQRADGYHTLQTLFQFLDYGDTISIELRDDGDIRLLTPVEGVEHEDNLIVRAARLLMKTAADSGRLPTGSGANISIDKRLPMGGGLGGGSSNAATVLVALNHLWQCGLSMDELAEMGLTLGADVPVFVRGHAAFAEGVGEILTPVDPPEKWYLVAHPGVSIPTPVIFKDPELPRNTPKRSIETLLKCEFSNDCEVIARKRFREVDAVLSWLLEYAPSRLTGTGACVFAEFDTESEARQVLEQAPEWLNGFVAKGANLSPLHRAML
# [4] = Inhibition of IspE in Plasmodium falciparum incubated for 30 mins by microplate reader assay
# Procedure, shortened: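 P. falciparum IspE with C-terminal His6, expressed in E. coli XL1 and purified by Ni2+ chelating chromatography and then G-25 gel filtration. Coupled PK/LDH assay with 1.0 mM CDP-ME in 100 mM Tris-HCl pH 7.6 plus MgCl2, KCl, DTT, NADH, PEP, ATP, PK and LDH. Compound added from DMSO. Read photometrically at room temperature for 30 min.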
# [5] = tested on: Staphylococcus aureus; assay: Antimicrobial activity against Staphylococcus aureus subsp. aureus str. Newman assessed as growth inhibition at 25 uM relative to control; type: functional; procedure, shortened: as §2
# [6] = tested on: Escherichia coli; assay: Antimicrobial activity against Escherichia coli D22 assessed as growth inhibition at 25 uM relative to control; type: functional; procedure, shortened: as §2
# [7] = tested on: Plasmodium falciparum; assay: Antiplasmodial activity against Plasmodium falciparum NF54 infected in human erythrocyte assessed as reduction in [3H]hypoxanthine incorporation incubated for 24 hrs by beta liquid scintillation counter analysis; type: functional
# Procedure, shortened: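 Compounds (DMSO stocks) were titrated in duplicate over a 64-fold range at 1.25% haematocrit and 0.3% parasitaemia for 48 h. [3H]hypoxanthine (0.25 μCi/well) was then added for 24 h and incorporation counted by scintillation. Results are % of untreated control, with IC50 by linear interpolation.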
# [8] = tested on: Escherichia coli; assay: Antimicrobial activity against Escherichia coli harboring deltaACRB mutant assessed as growth inhibition at 25 uM relative to control; type: functional; procedure, shortened: as §1
# [9] = tested on: Escherichia coli; assay: Antimicrobial activity against Escherichia coli harboring delta tolC mutant assessed as growth inhibition at 25 uM relative to control; type: functional; procedure, shortened: as §1
# [10] = tested on: HepG2; assay: Cytotoxicity against human HepG2 cells at 25 uM after 72 hrs by MTT assay; type: functional
# [11] = Inhibition of PK/LDH (unknown origin)
# Procedure, shortened: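 Counter-screen of the auxiliary enzymes: 1 mM ADP, 2 mM PEP, 1 mM NADH, PK and LDH (0.05 U/mL each), 10 mM MgCl2, 200 mM KCl, 10 mM DTT in 100 mM Tris-HCl pH 7.6. Compound added from DMSO. NADH decrease monitored photometrically at room temperature for 30 min.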
# [12] = tested on: Escherichia coli; assay: Antimicrobial activity against Escherichia coli harboring delta tolC mutant assessed as growth inhibition at 100 uM relative to control; type: functional; procedure, shortened: as §1
# [13] = tested on: Escherichia coli; assay: Antimicrobial activity against Escherichia coli K-12 mutant assessed as growth inhibition at 100 uM relative to control; type: functional; procedure, shortened: as §1
# [14] = tested on: HepG2; assay: Cytotoxicity against human HepG2 cells at 100 uM after 72 hrs by MTT assay; type: functional
# [15] = tested on: Staphylococcus aureus; assay: Antimicrobial activity against Staphylococcus aureus subsp. aureus str. Newman assessed as growth inhibition at 50 uM relative to control; type: functional; procedure, shortened: as §2
# [16] = tested on: Escherichia coli; assay: Antimicrobial activity against Escherichia coli harboring deltaACRB mutant assessed as growth inhibition at 100 uM relative to control; type: functional; procedure, shortened: as §1
# [17] = tested on: Escherichia coli; assay: Antimicrobial activity against Escherichia coli BL21 (DE3) assessed as growth inhibition at 100 uM relative to control; type: functional; procedure, shortened: as §2
# [18] = tested on: Escherichia coli; assay: Antimicrobial activity against Escherichia coli D22 assessed as growth inhibition at 100 uM relative to control; type: functional; procedure, shortened: as §2
# [19] = Octanol/water partition co-efficient, log P of compound; type: physicochemical
# Procedure, shortened: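 Log P(o/w) calculated in silico, not measured.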
# [20] = tested on: Escherichia coli; assay: Antimicrobial activity against Escherichia coli harboring deltaACRB mutant assessed as growth inhibition at 50 uM relative to control; type: functional; procedure, shortened: as §1
# [21] = tested on: Escherichia coli; assay: Antimicrobial activity against Escherichia coli BL21 (DE3) assessed as growth inhibition at 50 uM relative to control; type: functional; procedure, shortened: as §2
# [22] = tested on: HepG2; assay: Cytotoxicity against human HepG2 cells at 50 uM after 72 hrs by MTT assay; type: functional
# [23] = tested on: Escherichia coli; assay: Antimicrobial activity against Escherichia coli D22 assessed as growth inhibition at 50 uM relative to control; type: functional; procedure, shortened: as §2
# [24] = tested on: Staphylococcus aureus; assay: Antimicrobial activity against Staphylococcus aureus subsp. aureus str. Newman assessed as growth inhibition at 100 uM relative to control; type: functional; procedure, shortened: as §2
# [25] = tested on: Escherichia coli; assay: Antimicrobial activity against Escherichia coli K-12 mutant assessed as growth inhibition at 100 uM in presence of polymyxin B nonapeptide relative to control; type: functional
compound,measurement,setting,value
Cc1cc(-c2csc(NC(=O)[C@@H](NC(=O)OC(C)(C)C)N[C@H](C(=O)O)C(C)C)n2)c(C)n1C,inhibition at 50 µM,[1],14%
CCCn1c(C)cc(-c2csc(NC(=O)c3ccco3)n2)c1C,inhibition at 25 µM,[2],3%
same,IC50,[3],91 µM
same,IC50,[4],57 µM
same,inhibition at 25 µM,[5],6%
same,inhibition at 25 µM,[6],9%
same,IC50,[7],5 µM
same,inhibition at 25 µM,[8],5%
same,inhibition at 25 µM,[9],30%
same,inhibition at 25 µM,[10],19%
same,IC50,[11],65 µM
Cc1cc(-c2csc(NC(=O)[C@@H](N)N[C@H](C(=O)O)C(C)C)n2)c(C)n1C,inhibition at 100 µM,[12],42%
CC(C)(C)OC(=O)N[C@@H](NCC(=O)O)C(=O)Nc1csc(-c2ccccc2)n1,inhibition at 100 µM,[12],34%
Cc1cc(-c2csc(NC(=O)[C@@H](NC(=O)OC(C)(C)C)N[C@@H](Cc3ccc(O)cc3)C(=O)O)n2)c(C)n1C,inhibition at 50 µM,[1],13%
CCn1c(C)cc(-c2csc(NC(=O)[C@@H](N)NCC(=O)O)n2)c1C,inhibition at 100 µM,[12],55%
same,inhibition at 100 µM,[13],13%
same,inhibition at 100 µM,[14],23%
same,inhibition at 50 µM,[15],14%
same,inhibition at 100 µM,[16],65%
same,inhibition at 100 µM,[17],16%
same,inhibition at 100 µM,[18],20%
same,logP,[19],1.4
CC(C)C[C@H](N[C@H](NC(=O)OC(C)(C)C)C(=O)Nc1csc(-c2ccccc2)n1)C(=O)O,inhibition at 100 µM,[12],3%
CCCn1c(C)cc(-c2csc(NC(=O)c3cccs3)n2)c1C,inhibition at 50 µM,[20],7%
same,inhibition at 50 µM,[21],19%
same,inhibition at 50 µM,[22],-3%
same,IC50,[3],68 µM
same,inhibition at 50 µM,[15],7%
same,inhibition at 50 µM,[23],4%
same,IC50,[4],35 µM
same,inhibition at 50 µM,[1],33%
same,IC50,[7],6 µM
same,IC50,[11],56 µM
Cc1cc(-c2csc(NC(=O)[C@@H](N)N[C@@H](Cc3ccc(O)cc3)C(=O)O)n2)c(C)n1C,inhibition at 100 µM,[12],38%
CC(C)[C@H](N[C@H](N)C(=O)Nc1csc(-c2ccccc2)n1)C(=O)O,inhibition at 100 µM,[12],17%
same,inhibition at 100 µM,[24],5%
same,inhibition at 100 µM,[13],13%
same,inhibition at 100 µM,[16],2%
same,inhibition at 100 µM,[17],16%
same,inhibition at 100 µM,[18],14%
CC(C)C[C@H](N[C@H](N)C(=O)Nc1csc(-c2ccccc2)n1)C(=O)O,inhibition at 100 µM,[12],32%
same,inhibition at 100 µM,[24],11%
same,inhibition at 100 µM,[13],18%
same,inhibition at 100 µM,[16],11%
same,inhibition at 100 µM,[17],30%
same,inhibition at 100 µM,[18],18%
Cc1cc(-c2csc(NC(=O)[C@@H](NC(=O)OC(C)(C)C)N[C@@H](CC(C)C)C(=O)O)n2)c(C)n1C,inhibition at 50 µM,[1],8%
Nc1nc(=O)n(C2CCCS2)cc1C#CCNS(=O)(=O)C1CC1 (stereo unspecified),IC50,[3],1 µM
same,IC50,[4],> 500 µM
same,inhibition at 100 µM,[25],6%
same,IC50,[11],> 500 µM
Cc1cc(-c2csc(NC(=O)[C@@H](N)N[C@@H](CC(C)C)C(=O)O)n2)c(C)n1C,inhibition at 100 µM,[12],58%
same,inhibition at 100 µM,[24],52%
N[C@@H](NCC(=O)O)C(=O)Nc1csc(-c2ccccc2)n1,inhibition at 100 µM,[12],10%
same,inhibition at 100 µM,[24],5%
same,inhibition at 100 µM,[13],22%
same,inhibition at 100 µM,[14],17%
same,inhibition at 100 µM,[16],6%
same,inhibition at 100 µM,[17],19%
same,inhibition at 100 µM,[18],15%
CCn1c(C)cc(-c2csc(NC(=O)[C@H](NCC(=O)O)NC(=O)OC(C)(C)C)n2)c1C,inhibition at 50 µM,[1],41%
CC(C)[C@H](N[C@H](NC(=O)OC(C)(C)C)C(=O)Nc1csc(-c2ccccc2)n1)C(=O)O,inhibition at 100 µM,[12],21%
Cc1cc(-c2csc(NC(=O)[C@@H](N)NCC(=O)O)n2)c(C)n1C,inhibition at 100 µM,[12],57%
same,inhibition at 100 µM,[24],6%
same,inhibition at 100 µM,[13],13%
same,inhibition at 50 µM,[22],19%
same,inhibition at 100 µM,[16],8%
same,inhibition at 100 µM,[17],18%
same,inhibition at 100 µM,[18],3%
same,logP,[19],0.9
Cc1cc(-c2csc(NC(=O)[C@H](NCC(=O)O)NC(=O)OC(C)(C)C)n2)c(C)n1C,inhibition at 100 µM,[12],46%
